Marks after values point to notes of the source that are not given here.
Legend:
[1] = Study 2 Part 1: single ascending dose PK via MDDPI; format: in vivo; settings: human, plasma, inhaled
In short: (§1)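 Blood was collected in lithium heparin, chilled on ice, and centrifuged at 2,000 ×g for 15 min at ~4°C. Plasma was stabilised with 1 M citric acid (100 µL per 1 mL plasma) and stored at ≤−65°C. After solid-phase extraction, samples were assayed by validated LC-MS/MS with heated electrospray and a deuterated internal standard (LLOQ 10 pg/mL). PK parameters were derived non-compartmentally.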

[2] = Study 2 Part 2: adverse events after multiple BID doses via MDDPI; format: in vivo, human; settings: N=9
In short: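 Study 2 Part 2 used three parallel escalating cohorts of healthy men and women. Subjects inhaled test compound at 1,200, 2,000 or 2,400 µg twice daily, or placebo, for 14 days via a reservoir multi-dose dry-powder inhaler, confined from day −2 to day 15. AEs were recorded with investigator-assessed relation to study medication, as number (%) of the safety population.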

[3] = Study 1 Part 1: adverse events after single doses via SDDPI; format: in vivo, human
In short: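 Study 1 Part 1 used a crossover design in healthy men aged 18–55. Single inhaled doses of test compound (20–2,000 µg) or matching placebo were given via a capsule-based single-dose dry-powder inhaler. Investigators recorded each AE and its relation to study medication. Counts are number (%) of the safety population, defined as randomized subjects receiving at least one dose.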

[4] = Safety assessments in both studies; format: in vivo, human
In short: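 Healthy non- or ex-smoking volunteers aged 18–55 (Study 1 men only; Study 2 men and women), randomized, double-blind, placebo-controlled, single centre. AEs were recorded with the investigator-judged relation to study drug. Haematology and blood chemistry were taken at baseline and end of dosing. Blood pressure, ECG and 24 h Holter were taken at regular intervals, and FEV1 was checked for post-dose bronchospasm.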

[5] = in humans; cited from earlier work
[6] = cited from earlier work
[7] = Study 2 Part 2: repeat ascending dose; format: in vivo, human; settings: MDDPI; for Racc / CL/F / AUC(0-t): geometric mean (% CV); for AUC(0-t) / Tmax: human, plasma, inhaled; for Tmax: median (range)
In short: as §1

[8] = following both single and multiple doses

CS(=O)(=O)Nc1ccc(C(=O)O[C@@H](Cc2c(Cl)c[n+]([O-])cc2Cl)c2ccc(OC(F)F)c(OCC3CC3)c2)cc1OCC1CC1 [CHF6001]
Tmax [1]: 3 h | AUC(0-t) ([1]; 2400 µg): 35.2 ng·h/mL | Cmax ([1]; 2400 µg): 1.23 ng/mL | Tmax ([1]; 2400 µg): 3 h | half-life ([1]; 2400 µg): 49.1 h | AUC(0-t) ([1]; 4000 µg): 75.8 ng·h/mL | Cmax ([1]; 4000 µg): 2.55 ng/mL | Tmax ([1]; 4000 µg): 3 h | half-life ([1]; 4000 µg): 44 h | AUC(0-t) ([1]; 4800 µg): 77.4 ng·h/mL | Cmax ([1]; 4800 µg): 2.72 ng/mL | Tmax ([1]; 4800 µg): 3 h | half-life ([1]; 4800 µg): 40 h | AE considered related to study medication ([2]; 1,200 µg BID 14 days): 4 (44.4) Number (%) of subjects | AE leading to death ([2]; 1,200 µg BID 14 days): 0 Number (%) of subjects | AE leading to withdrawal ([2]; 1,200 µg BID 14 days): 0 Number (%) of subjects | At least one AE ([2]; 1,200 µg BID 14 days): 6 (66.7) Number (%) of subjects | At least one SAE ([2]; 1,200 µg BID 14 days): 0 Number (%) of subjects | Back pain (AE) ([2]; 1,200 µg BID 14 days): 0 Number (%) of subjects | Diarrhea (AE considered related to study medication) ([2]; 1,200 µg BID 14 days): 1 (11.1) Number (%) of subjects | Flatulence (AE considered related to study medication) ([2]; 1,200 µg BID 14 days): 1 (11.1) Number (%) of subjects | Headache (AE considered related to study medication) ([2]; 1,200 µg BID 14 days): 3 (33.3) Number (%) of subjects | Headache (AE) ([2]; 1,200 µg BID 14 days): 3 (33.3) Number (%) of subjects | Nausea (AE considered related to study medication) ([2]; 1,200 µg BID 14 days): 0 Number (%) of subjects | Parosmia (AE considered related to study medication) ([2]; 1,200 µg BID 14 days): 0 Number (%) of subjects | Severe AE ([2]; 1,200 µg BID 14 days): 0 Number (%) of subjects | AE leading to death ([2]; 2,000 µg BID 14 days): 0 Number (%) of subjects | AE leading to withdrawal ([2]; 2,000 µg BID 14 days): 0 Number (%) of subjects | At least one AE ([2]; 2,000 µg BID 14 days): 5 (55.6) Number (%) of subjects | At least one SAE ([2]; 2,000 µg BID 14 days): 0 Number (%) of subjects | Back pain (AE) ([2]; 2,000 µg BID 14 days): 3 (33.3) Number (%) of subjects | Diarrhea (AE considered related to study medication) ([2]; 2,000 µg BID 14 days): 0 Number (%) of subjects | Flatulence (AE considered related to study medication) ([2]; 2,000 µg BID 14 days): 0 Number (%) of subjects | Headache (AE considered related to study medication) ([2]; 2,000 µg BID 14 days): 2 (22.2) Number (%) of subjects | Headache (AE) ([2]; 2,000 µg BID 14 days): 2 (22.2) Number (%) of subjects | Nausea (AE considered related to study medication) ([2]; 2,000 µg BID 14 days): 0 Number (%) of subjects | Parosmia (AE considered related to study medication) ([2]; 2,000 µg BID 14 days): 0 Number (%) of subjects | Severe AE ([2]; 2,000 µg BID 14 days): 1 (11.1) Number (%) of subjects | AE considered related to study medication ([2]; 2,400 µg BID 14 days): 1 (11.1) Number (%) of subjects | AE leading to death ([2]; 2,400 µg BID 14 days): 0 Number (%) of subjects | AE leading to withdrawal ([2]; 2,400 µg BID 14 days): 1 (11.1) Number (%) of subjects | At least one AE ([2]; 2,400 µg BID 14 days): 7 (77.8) Number (%) of subjects | At least one SAE ([2]; 2,400 µg BID 14 days): 0 Number (%) of subjects | Back pain (AE) ([2]; 2,400 µg BID 14 days): 5 (55.6) Number (%) of subjects | Diarrhea (AE considered related to study medication) ([2]; 2,400 µg BID 14 days): 0 Number (%) of subjects | Flatulence (AE considered related to study medication) ([2]; 2,400 µg BID 14 days): 0 Number (%) of subjects | Headache (AE considered related to study medication) ([2]; 2,400 µg BID 14 days): 1 (11.1) Number (%) of subjects | Headache (AE) ([2]; 2,400 µg BID 14 days): 2 (22.2) Number (%) of subjects | Nausea (AE considered related to study medication) ([2]; 2,400 µg BID 14 days): 0 Number (%) of subjects | Parosmia (AE considered related to study medication) ([2]; 2,400 µg BID 14 days): 0 Number (%) of subjects | Severe AE ([2]; 2,400 µg BID 14 days): 0 Number (%) of subjects | AE considered related to study medication ([3]; single dose 20 µg, N=8): 0 Number (%) of subjects | AE leading to death ([3]; single dose 20 µg, N=8): 0 Number (%) of subjects | AE leading to withdrawal ([3]; single dose 20 µg, N=8): 0 Number (%) of subjects | At least one AE ([3]; single dose 20 µg, N=8): 1 (12.5) Number (%) of subjects | At least one SAE ([3]; single dose 20 µg, N=8): 0 Number (%) of subjects | Severe AE ([3]; single dose 20 µg, N=8): 0 Number (%) of subjects | AE considered related to study medication ([3]; single dose 100 µg, N=8): 0 Number (%) of subjects | AE leading to death ([3]; single dose 100 µg, N=8): 0 Number (%) of subjects | AE leading to withdrawal ([3]; single dose 100 µg, N=8): 0 Number (%) of subjects | At least one AE ([3]; single dose 100 µg, N=8): 0 Number (%) of subjects | At least one SAE ([3]; single dose 100 µg, N=8): 0 Number (%) of subjects | Severe AE ([3]; single dose 100 µg, N=8): 0 Number (%) of subjects | AE considered related to study medication ([3]; single dose 200 µg, N=8): 0 Number (%) of subjects | AE leading to death ([3]; single dose 200 µg, N=8): 0 Number (%) of subjects | AE leading to withdrawal ([3]; single dose 200 µg, N=8): 1 (12.5) Number (%) of subjects | At least one AE ([3]; single dose 200 µg, N=8): 3 (37.5) Number (%) of subjects | At least one SAE ([3]; single dose 200 µg, N=8): 0 Number (%) of subjects | Severe AE ([3]; single dose 200 µg, N=8): 0 Number (%) of subjects | AE considered related to study medication ([3]; single dose 400 µg, N=7): 0 Number (%) of subjects | AE leading to death ([3]; single dose 400 µg, N=7): 0 Number (%) of subjects | AE leading to withdrawal ([3]; single dose 400 µg, N=7): 0 Number (%) of subjects | At least one AE ([3]; single dose 400 µg, N=7): 2 (28.6) Number (%) of subjects | At least one SAE ([3]; single dose 400 µg, N=7): 0 Number (%) of subjects | Severe AE ([3]; single dose 400 µg, N=7): 0 Number (%) of subjects | AE considered related to study medication ([3]; single dose 800 µg, N=7): 0 Number (%) of subjects | AE leading to death ([3]; single dose 800 µg, N=7): 0 Number (%) of subjects | AE leading to withdrawal ([3]; single dose 800 µg, N=7): 0 Number (%) of subjects | At least one AE ([3]; single dose 800 µg, N=7): 3 (42.9) Number (%) of subjects | At least one SAE ([3]; single dose 800 µg, N=7): 0 Number (%) of subjects | Severe AE ([3]; single dose 800 µg, N=7): 0 Number (%) of subjects | AE considered related to study medication ([3]; single dose 1,600 µg, N=7): 0 Number (%) of subjects | AE leading to death ([3]; single dose 1,600 µg, N=7): 0 Number (%) of subjects | AE leading to withdrawal ([3]; single dose 1,600 µg, N=7): 0 Number (%) of subjects | At least one AE ([3]; single dose 1,600 µg, N=7): 2 (28.6) Number (%) of subjects | At least one SAE ([3]; single dose 1,600 µg, N=7): 0 Number (%) of subjects | Severe AE ([3]; single dose 1,600 µg, N=7): 0 Number (%) of subjects | AE considered related to study medication ([3]; single dose 2,000 µg, N=6): 0 Number (%) of subjects | AE leading to death ([3]; single dose 2,000 µg, N=6): 0 Number (%) of subjects | AE leading to withdrawal ([3]; single dose 2,000 µg, N=6): 0 Number (%) of subjects | At least one AE ([3]; single dose 2,000 µg, N=6): 0 Number (%) of subjects | At least one SAE ([3]; single dose 2,000 µg, N=6): 0 Number (%) of subjects | Severe AE ([3]; single dose 2,000 µg, N=6): 0 Number (%) of subjects | mean laboratory values ([4]; both studies): within normal ranges | post-dose decreases in FEV1 (bronchospasm) ([4]; both studies, single and multiple doses): no clinically significant post-dose decreases | mean ECG values [4, 8]: within the normal range | mean systolic and diastolic blood pressure [4, 8]: within the normal range | nausea events ([4]; following single doses in both studies): no nausea events | relationship between dose and occurrence of AEs or serious adverse events ([4]; single or multiple dosing): no relationship | plasma protein bound [5]: > 99% | systemic bioavailability ([6]; after intratracheal administration): low systemic bioavailability | bioavailability ([6]; after oral administration): very low bioavailability | elimination ([6]; following intravenous administration, predominantly via the fecal route): rapidly eliminated | Racc ([7]; 1,200 µg BID, Day 14, N=9): 6.66 (38.4) | CL/F ([7]; 1,200 µg BID, Day 14, n=8): 588 (50.7) ^a mL/min | CL/F ([7]; 2,000 µg BID, Day 14, N=9): 652 (39.0) mL/min | Racc ([7]; 2,000 µg BID, Day 14, N=9): 6.28 (19.5) | CL/F ([7]; 2,400 µg BID, Day 14, n=8): 646 (37.0) ^a mL/min | Racc ([7]; 2,400 µg BID, Day 14, n=8): 5.47 (36.6) ^a | AUC(0-t) ([7]; 1200 µg, AUC0–12 h, 1,200 µg BID, Day 14, N=9): 34 ng·h/mL | Tmax ([7]; 1200 µg, tmax, 1,200 µg BID, Day 14, N=9): 1.6 h | AUC(0-t) ([7]; 2000 µg, AUC0–12 h, 2,000 µg BID, Day 14, N=9): 51.1 ng·h/mL | Tmax ([7]; 2000 µg, tmax, 2,000 µg BID, Day 14, N=9): 1.5 h | AUC(0-t) ([7]; 2400 µg, AUC0–12 h, 2,400 µg BID, Day 14, n=8): 61.9 ng·h/mL | Tmax ([7]; 2400 µg, tmax, 2,400 µg BID, Day 14, n=8): 2.3 h

From paper PMC6203112 (International Journal of Chronic Obstructive Pulmonary …, 2018)
